Data taken from ChEMBL document CHEMBL4007497, “Development of Potent and Selective Antagonists for the UTP-Activated P2Y4 Receptor” (J Med Chem, 2017).
Values joined by “and” are separate entries in the source; they are usually repeats but may differ in a detail not shown here. Equal entries are not always repeated. One block for each compound: values may come before it. Active and inactive are the calls of the source. No cut-off for these calls is given here.

Key:
P2Y purinoceptor 4 [1] = biological target: T1, P2Y purinoceptor 4 (Homo sapiens, UniProt P51582); assay: Antagonist activity at human P2Y4 receptor transfected in human 1321N1 cells assessed as inhibition of UTP-activated intracellular calcium mobilization preincubated for 30 mins followed by UTP addition by fluo-4-dye based fluorescence assay; type: functional, cell-based
T1 sequence (P51582 whole entry): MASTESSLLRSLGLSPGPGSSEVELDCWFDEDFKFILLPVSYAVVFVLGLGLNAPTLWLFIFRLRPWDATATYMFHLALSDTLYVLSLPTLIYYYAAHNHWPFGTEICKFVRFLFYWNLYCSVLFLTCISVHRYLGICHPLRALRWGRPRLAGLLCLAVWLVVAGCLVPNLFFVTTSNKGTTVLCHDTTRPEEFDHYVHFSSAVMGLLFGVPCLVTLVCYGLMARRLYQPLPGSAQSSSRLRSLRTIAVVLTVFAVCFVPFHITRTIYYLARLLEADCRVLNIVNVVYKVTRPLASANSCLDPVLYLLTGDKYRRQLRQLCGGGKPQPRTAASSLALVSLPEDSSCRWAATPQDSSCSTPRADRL
In short: (§1)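 1321N1 astrocytoma cells stably expressing the human P2Y subtype, grown in DMEM with 10 % FCS and 200 μg/mL G418 at 37 °C. Plated 50,000 cells/well about 24 h before testing. Cells loaded with fluo-4 AM for 1 h, then placed in HBSS and preincubated 30 min with compound. Agonist was injected at about EC80: ADP 500 nM (P2Y1), UTP 500 nM (P2Y2, P2Y4), UDP 750 nM (P2Y6). Fluorescence read at ex 488/em 525 nm. At least three independent experiments in duplicate. IC50 obtained by nonlinear regression.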

P2Y purinoceptor 6 [2] = biological target: T2, P2Y purinoceptor 6 (Homo sapiens, UniProt Q15077); assay: Antagonist activity at human P2Y6 receptor transfected in human 1321N1 cells assessed as inhibition of UDP-activated intracellular calcium mobilization preincubated for 30 mins followed by UDP addition by fluo-4-dye based fluorescence assay; type: functional, cell-based; in short: as §1
T2 sequence (Q15077 whole entry): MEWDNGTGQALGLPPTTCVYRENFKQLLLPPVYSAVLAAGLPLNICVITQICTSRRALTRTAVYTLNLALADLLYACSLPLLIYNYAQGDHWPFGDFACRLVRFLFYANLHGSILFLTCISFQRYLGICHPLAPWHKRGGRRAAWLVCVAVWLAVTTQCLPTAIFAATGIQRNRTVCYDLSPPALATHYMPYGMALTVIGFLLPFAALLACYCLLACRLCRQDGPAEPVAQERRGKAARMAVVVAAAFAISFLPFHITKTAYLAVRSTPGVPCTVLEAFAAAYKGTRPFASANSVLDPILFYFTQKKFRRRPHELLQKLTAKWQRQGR

P2Y purinoceptor 1 [3] = biological target: T3, P2Y purinoceptor 1 (Homo sapiens, UniProt P47900); assay: Antagonist activity at human P2Y1 receptor transfected in human 1321N1 cells assessed as inhibition of ADP-activated intracellular calcium mobilization preincubated for 30 mins followed by ADP addition by fluo-4-dye based fluorescence assay; type: functional, cell-based; in short: as §1
T3 sequence (P47900 whole entry): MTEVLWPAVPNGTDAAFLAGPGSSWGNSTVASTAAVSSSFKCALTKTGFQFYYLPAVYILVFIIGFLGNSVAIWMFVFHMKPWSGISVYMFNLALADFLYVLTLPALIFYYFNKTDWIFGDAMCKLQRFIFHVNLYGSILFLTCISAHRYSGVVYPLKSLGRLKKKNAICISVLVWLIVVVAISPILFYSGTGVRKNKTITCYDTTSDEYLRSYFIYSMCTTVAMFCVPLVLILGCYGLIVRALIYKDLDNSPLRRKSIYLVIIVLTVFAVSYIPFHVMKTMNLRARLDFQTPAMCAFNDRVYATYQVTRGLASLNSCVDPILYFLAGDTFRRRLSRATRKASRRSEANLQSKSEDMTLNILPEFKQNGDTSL

P2Y purinoceptor 2 = P2Y purinoceptor 2 (Homo sapiens, UniProt P41231); assay: Antagonist activity at human P2Y2 receptor transfected in human 1321N1 cells assessed as inhibition of UTP-activated intracellular calcium mobilization preincubated for 30 mins followed by UTP addition by fluo-4-dye based fluorescence assay; type: functional, cell-based; in short: as §1
P2Y purinoceptor 2, sequence (P41231 whole entry): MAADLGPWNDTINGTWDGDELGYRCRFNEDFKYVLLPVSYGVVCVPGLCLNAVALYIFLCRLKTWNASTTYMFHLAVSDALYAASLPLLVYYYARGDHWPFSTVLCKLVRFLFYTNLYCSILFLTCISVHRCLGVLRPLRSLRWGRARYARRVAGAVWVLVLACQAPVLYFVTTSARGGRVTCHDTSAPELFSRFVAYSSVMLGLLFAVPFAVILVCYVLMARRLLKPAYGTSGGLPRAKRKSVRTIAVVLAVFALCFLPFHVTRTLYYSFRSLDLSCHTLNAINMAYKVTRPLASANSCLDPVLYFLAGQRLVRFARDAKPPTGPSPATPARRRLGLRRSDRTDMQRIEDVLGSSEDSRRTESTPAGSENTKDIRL

P2Y purinoceptor 12 [4] = biological target: T4, P2Y purinoceptor 12 (Homo sapiens, UniProt Q9H244); assay: Antagonist activity at human P2Y12 receptor expressed in CHO cells assessed as inhibition of 2-MeSADP-induced beta-arrestin translocation preincubated for 30 mins followed by 2-MeSADP addition measured after 90 mins by luminescence-based topcount method; type: cell-based
T4 sequence (Q9H244 whole entry): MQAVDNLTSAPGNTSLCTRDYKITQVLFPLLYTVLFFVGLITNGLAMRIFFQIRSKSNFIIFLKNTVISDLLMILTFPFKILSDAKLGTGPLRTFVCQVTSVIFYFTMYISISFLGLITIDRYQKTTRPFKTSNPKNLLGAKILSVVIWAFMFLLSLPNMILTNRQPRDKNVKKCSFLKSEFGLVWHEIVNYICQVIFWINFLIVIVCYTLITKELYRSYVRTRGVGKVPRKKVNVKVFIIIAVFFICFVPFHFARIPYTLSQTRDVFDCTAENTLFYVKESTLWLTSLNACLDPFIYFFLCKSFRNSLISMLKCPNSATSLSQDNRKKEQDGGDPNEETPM

P2Y purinoceptor 4 [5] = biological target: T1, P2Y purinoceptor 4; assay: Antagonist activity at human P2Y4 receptor transfected in human 1321N1 cells assessed as inhibition of UTP-activated intracellular calcium mobilization at 30 uM preincubated for 30 mins followed by UTP addition by fluo-4-dye based fluorescence assay; type: functional, cell-based
P2Y purinoceptor 4 [6] = biological target: T1, P2Y purinoceptor 4; assay: Antagonist activity at human P2Y4 receptor transfected in human 1321N1 cells assessed as inhibition of UTP-activated intracellular calcium mobilization at 100 uM preincubated for 30 mins followed by UTP addition by fluo-4-dye based fluorescence assay; type: functional, cell-based
P2Y purinoceptor 12 [7] = biological target: T4, P2Y purinoceptor 12; assay: Competitive antagonist activity at human P2Y12 receptor expressed in CHO cells assessed as forskolin/ 2-methylthio-ADP-induced cAMP production preincubated for 10 mins followed 2-methylthio-ADP addition measured after 3.5 hrs by luciferase reporter gene assay; type: functional, cell-based; conditions: read-out: pA2 (converted)
P2Y purinoceptor 4 [8] = biological target: T1, P2Y purinoceptor 4; assay: Non-competitive antagonist activity at human P2Y4 receptor transfected in human 1321N1 cells assessed as inhibition of UTP-activated intracellular calcium mobilization at 15 uM preincubated for 30 mins followed by UTP addition by fluo-4-dye based fluorescence assay; type: functional, cell-based
In short: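 Fluo-4-loaded 1321N1 cells stably expressing human P2Y4 were preincubated 30 min with fixed antagonist concentrations up to 15 μM in HBSS. Full UTP concentration-response curves were then recorded by injecting UTP and reading fluorescence immediately (ex 488/em 525 nm). The mode of antagonism was judged from depression of the maximum versus rightward shift. EC50 values were compared by unpaired t-test.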

P2Y purinoceptor 1 [9] = biological target: T3, P2Y purinoceptor 1; assay: Antagonist activity at human P2Y1 receptor transfected in human 1321N1 cells assessed as inhibition of ADP-activated intracellular calcium mobilization at 50 uM preincubated for 30 mins followed by ADP addition by fluo-4-dye based fluorescence assay; type: functional, cell-based
P2Y purinoceptor 6 [10] = biological target: T2, P2Y purinoceptor 6; assay: Antagonist activity at human P2Y6 receptor transfected in human 1321N1 cells assessed as inhibition of UDP-activated intracellular calcium mobilization at 50 uM preincubated for 30 mins followed by UDP addition by fluo-4-dye based fluorescence assay; type: functional, cell-based

IC50 (P2Y purinoceptor 4 [1]): 0.395 µM
IC50 (P2Y purinoceptor 6 [2]): 2.67 µM
IC50 (P2Y purinoceptor 1 [3]): 2.72 µM
IC50 (P2Y purinoceptor 2): 6.52 µM
IC50 (P2Y purinoceptor 12 [4]): 2.96 µM
Structure (SMILES): Cc1ccc(C)c(Sc2ccc(Nc3cc(S(=O)(=O)O)c(N)c4c3C(=O)c3ccccc3C4=O)cc2)c1

IC50 (P2Y purinoceptor 4 [1]): 0.482 µM
IC50 (P2Y purinoceptor 6 [2]): 4.36 µM
IC50 (P2Y purinoceptor 1 [3]): 4.55 µM
IC50 (P2Y purinoceptor 2): 10.2 µM
IC50 (P2Y purinoceptor 12 [4]): 2.34 µM
Structure (SMILES): Cc1ccc(Sc2ccc(Nc3cc(S(=O)(=O)O)c(N)c4c3C(=O)c3ccccc3C4=O)cc2)cc1C

IC50 (P2Y purinoceptor 4 [1]): 30 µM
inhibition (P2Y purinoceptor 4 [5]): 57%
Structure (SMILES): Nc1c(S(=O)(=O)O)cc(Nc2ccc(C(=O)O)cc2)c2c1C(=O)c1ccccc1C2=O

inhibition (P2Y purinoceptor 4 [5]): 77%
Structure (SMILES): COc1cccc(Nc2cc(S(=O)(=O)O)c(N)c3c2C(=O)c2ccccc2C3=O)c1 [listing 1 of 2 here]

IC50 (P2Y purinoceptor 4 [1]): 0.233 µM
inhibition (P2Y purinoceptor 4 [8]): Active
IC50 (P2Y purinoceptor 6 [2]): 12.5 µM
IC50 (P2Y purinoceptor 1 [3]): 5.48 µM
IC50 (P2Y purinoceptor 2): 8.54 µM
IC50 (P2Y purinoceptor 12 [4]): 2.41 µM
Structure (SMILES): Cc1ccc(Sc2ccc(Nc3cc(S(=O)(=O)O)c(N)c4c3C(=O)c3ccccc3C4=O)cc2)c(C)c1

IC50 (P2Y purinoceptor 4 [1]): 1.39 µM
Structure (SMILES): Nc1c(S(=O)(=O)O)cc(Nc2cccc(F)c2)c2c1C(=O)c1ccccc1C2=O

IC50 (P2Y purinoceptor 4 [1]): > 10 µM
Structure (SMILES): COc1cccc(Nc2cc(S(=O)(=O)O)c(N)c3c2C(=O)c2ccccc2C3=O)c1 [listing 2 of 2 here]

IC50 (P2Y purinoceptor 4 [1]): 3.16 µM
Structure (SMILES): Nc1c(S(=O)(=O)O)cc(Nc2ccc(O)cc2)c2c1C(=O)c1ccccc1C2=O

IC50 (P2Y purinoceptor 4 [1]): 0.746 µM
IC50 (P2Y purinoceptor 6 [2]): 4.75 µM
IC50 (P2Y purinoceptor 1 [3]): 7.65 µM
IC50 (P2Y purinoceptor 2): 16.4 µM
IC50 (P2Y purinoceptor 12 [4]): 0.0604 µM
Structure (SMILES): Cc1cc(Nc2cc(S(=O)(=O)O)c(N)c3c2C(=O)c2ccccc2C3=O)ccc1O

IC50 (P2Y purinoceptor 4 [1]): 2.82 µM
Structure (SMILES): Cc1ccc(Nc2cc(S(=O)(=O)O)c(N)c3c2C(=O)c2ccccc2C3=O)cc1

IC50 (P2Y purinoceptor 4 [1]): 4.13 µM
Structure (SMILES): COc1cc(Nc2cc(S(=O)(=O)O)c(N)c3c2C(=O)c2ccccc2C3=O)ccc1C

IC50 (P2Y purinoceptor 4 [1]): 1.97 to 3.1 µM
IC50 (P2Y purinoceptor 6 [2]): 2.79 µM
IC50 (P2Y purinoceptor 1 [3]): 17.6 µM
IC50 (P2Y purinoceptor 2): 17.1 µM
IC50 (P2Y purinoceptor 12 [4]): 3.12 µM
Structure (SMILES): Nc1c(S(=O)(=O)O)cc(Nc2ccccc2)c2c1C(=O)c1ccccc1C2=O [ACID BLUE 25]

IC50 (P2Y purinoceptor 4 [1]): 1.65 µM
Structure (SMILES): Cc1cc(Nc2cc(S(=O)(=O)O)c(N)c3c2C(=O)c2ccccc2C3=O)ccc1Cl

IC50 (P2Y purinoceptor 4 [1]): 6.96 µM
Structure (SMILES): Nc1c(S(=O)(=O)O)cc(Nc2cccc(Br)c2)c2c1C(=O)c1ccccc1C2=O

IC50 (P2Y purinoceptor 4 [1]): 2.2 µM
Structure (SMILES): Cc1cc(Cl)ccc1Nc1cc(S(=O)(=O)O)c(N)c2c1C(=O)c1ccccc1C2=O

inhibition (P2Y purinoceptor 1 [9]): 61%
IC50 (P2Y purinoceptor 4 [1]): 0.409 µM
IC50 (P2Y purinoceptor 6 [2]): > 100 µM
IC50 (P2Y purinoceptor 1 [3]): 25 µM
IC50 (P2Y purinoceptor 2): 13.1 µM
inhibition (P2Y purinoceptor 6 [10]): 12%
IC50 (P2Y purinoceptor 12 [4]): 3.59 µM
Structure (SMILES): Nc1c(S(=O)(=O)O)cc(Nc2ccc(SCc3cccnc3)cc2)c2c1C(=O)c1ccccc1C2=O

The remaining lines, values behind:

Structure (SMILES): COc1cccc(Nc2cc(C)c(N)c3c2C(=O)c2ccccc2C3=O)c1
IC50 (P2Y purinoceptor 4 [1]): > 30 µM
inhibition (P2Y purinoceptor 4 [5]): 38%

Structure (SMILES): Nc1c(S(=O)(=O)O)cc(Nc2cccc(F)c2C(=O)O)c2c1C(=O)c1ccccc1C2=O
IC50 (P2Y purinoceptor 4 [1]): > 100 µM
inhibition (P2Y purinoceptor 4 [6]): 10%

Structure (SMILES): Nc1c(S(=O)(=O)O)cc(Nc2ccc(Nc3ccccc3)c(S(=O)(=O)O)c2)c2c1C(=O)c1ccccc1C2=O
Kb (P2Y purinoceptor 12 [7]): 0.000158 µM

Structure (SMILES): Nc1c(S(=O)(=O)O)cc(Nc2cc(F)ccc2C(=O)O)c2c1C(=O)c1ccccc1C2=O
IC50 (P2Y purinoceptor 4 [1]): > 100 µM
inhibition (P2Y purinoceptor 4 [6]): 33%

Structure (SMILES): Nc1c(S(=O)(=O)O)cc(Nc2ccc(Br)cc2C(=O)O)c2c1C(=O)c1ccccc1C2=O
IC50 (P2Y purinoceptor 4 [1]): > 100 µM
inhibition (P2Y purinoceptor 4 [5]): 30%

Structure (SMILES): Nc1c(S(=O)(=O)O)cc(Nc2ccc([N+](=O)[O-])cc2C(=O)O)c2c1C(=O)c1ccccc1C2=O
IC50 (P2Y purinoceptor 4 [1]): > 30 µM
inhibition (P2Y purinoceptor 4 [5]): 30%

Structure (SMILES): Nc1c(S(=O)(=O)O)cc(Nc2ccc(F)cc2C(=O)O)c2c1C(=O)c1ccccc1C2=O
inhibition (P2Y purinoceptor 4 [6]): 17% and 25%

Structure (SMILES): Cc1cc(Nc2cccc(F)c2)c2c(c1N)C(=O)c1ccccc1C2=O
IC50 (P2Y purinoceptor 4 [1]): > 30 µM
inhibition (P2Y purinoceptor 4 [5]): -4%

Structure (SMILES): Nc1c(S(=O)(=O)O)cc(Nc2ccc(O)cc2C(=O)O)c2c1C(=O)c1ccccc1C2=O
IC50 (P2Y purinoceptor 4 [1]): 21.1 µM

Structure (SMILES): Nc1c(S(=O)(=O)O)cc(Nc2ccc(Nc3nc(Cl)nc(Nc4cccc(S(=O)(=O)O)c4)n3)c(S(=O)(=O)O)c2)c2c1C(=O)c1ccccc1C2=O [RB 2]
IC50 (P2Y purinoceptor 4 [1]): 1.14 µM

Structure (SMILES): CCc1ccccc1Nc1cc(S(=O)(=O)O)c(N)c2c1C(=O)c1ccccc1C2=O
IC50 (P2Y purinoceptor 4 [1]): 3.53 µM

Structure (SMILES): Nc1c(S(=O)(=O)O)cc(Nc2cc(Cl)ccc2C(=O)O)c2c1C(=O)c1ccccc1C2=O
IC50 (P2Y purinoceptor 4 [1]): 2.76 µM

Structure (SMILES): Cc1cc(Nc2ccc(F)cc2C(=O)O)c2c(c1N)C(=O)c1ccccc1C2=O
IC50 (P2Y purinoceptor 4 [1]): 100 µM
inhibition (P2Y purinoceptor 4 [6]): 57%

Structure (SMILES): Nc1c(S(=O)(=O)O)cc(Nc2ccc(Cl)cc2C(=O)O)c2c1C(=O)c1ccccc1C2=O
IC50 (P2Y purinoceptor 4 [1]): > 100 µM
inhibition (P2Y purinoceptor 4 [6]): 31%

Structure (SMILES): Nc1c(S(=O)(=O)O)cc(NCCc2ccccc2)c2c1C(=O)c1ccccc1C2=O
IC50 (P2Y purinoceptor 4 [1]): 7.18 µM
